Measured values as given in ChEMBL document CHEMBL5321286, “Antiviral Evaluation of Dispirotripiperazines against Hepatitis B Virus” (J Med Chem, 2023).
Active and inactive are the calls of the source. The rule behind the calls is not given here.

Key:
[1] = Selectivity index, ratio of CC50 for cytotoxicity against human HepDES19 cells to EC50 for antiviral activity against Hepatitis B virus infected in human HepDES19 cells; format: toxicity, cell-based; settings: for selectivity ratio: HepDES19 cells, read-out: Ratio CC50/EC50
Outline: (§1)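 HepDES19 (HepG2-derived, tetracycline-repressible HBV cassette) cells were induced to replicate HBV by tetracycline withdrawal and exposed to compound for 3 days. Replication was read by strand-preferential qPCR; cytotoxicity by MTS assay.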

Hepatitis B virus [2] = experiment: Antiviral activity against Hepatitis B virus ayw1 infected in human HepG2 2.2.15 cells assessed as reduction in viral DNA replication preincubated for 3 days followed by media replacement and measured 6 days after first dose by q-PCR assay; settings: ayw1, HepG2 2.2.15, 144 h
Hepatitis B virus [3] = experiment: Antiviral activity against Hepatitis B virus ayw1 infected in human HepG2 2.2.15 cells assessed as reduction in viral DNA replication preincubated for 3 days followed by media replacement and measured after 6 days by q-PCR assay; format: functional, organism-based; settings: ayw1, HepG2 2.2.15
Outline: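 HepG2 2.2.15 cells at 1.5 × 10^4 cells/well in DMEM with 2% FBS and 380 μg/mL G418, treated after 16-24 h at several concentrations in triplicate. Compound medium renewed on day 3. Supernatant taken on day 6, pronase-treated, and extracellular HBV DNA measured by TaqMan qPCR against a purified HBV DNA standard curve. EC50 and EC90 taken from the DNA reduction. Lamivudine served as positive control and medium alone as virus control.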

[4] = Cytotoxicity against human HepG2 2.2.15 cells assessed as reduction in cell viability by MTS assay; format: toxicity, cell-based
Outline: (§2)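 HepG2 2.2.15 cells seeded at 1.5 × 10^4 cells/well in DMEM with 2% FBS, 380 μg/mL G418 and glutamine, using interior wells only. After 16-24 h, the medium was replaced with serial compound dilutions in triplicate, refreshed at day 3. At day 6, pronase-treated supernatant HBV DNA was measured by TaqMan qPCR against a standard curve (EC50/EC90). MTS viability on the same plate gave CC50; SI = CC50/EC.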

Hepatitis B virus [5] = experiment: Antiviral activity against Hepatitis B virus infected in human HepDES19 cells assessed as reduction in viral DNA replication measured after 3 days by q-PCR assay; format: functional, organism-based
Outline: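 HepDES19, a HepG2 derivative with a tetracycline-repressible HBV cassette, was induced to replicate HBV by tetracycline withdrawal. Cells were exposed to compound for 3 days. Replication was measured by strand-preferential qPCR.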

[6] = Cytotoxicity against human HepDES19 cells assessed as reduction in cell viability incubated for 72 hrs by MTS assay; format: toxicity, cell-based; settings: for CC50 at 72 h: HepDES19 cells; outline: as §1
[7] = Selectivity index, ratio of CC50 for cytotoxicity against human HepG2 2.2.15 cells to EC50 for antiviral activity against Hepatitis B virus ayw1 infected in human HepG2 2.2.15 cells; format: toxicity, cell-based; settings: read-out: Ratio CC50/EC50; outline: as §2
[8] = Selectivity index, ratio of CC50 for cytotoxicity against human HepG2 2.2.15 cells to EC90 for antiviral activity against Hepatitis B virus ayw1 infected in human HepG2 2.2.15 cells; format: toxicity, cell-based; outline: as §2
Hepatitis B virus [9] = experiment: Antiviral activity against Hepatitis B virus infected in human HepDES19 cells assessed as reduction in capsid accumulation by measuring intracellular HBV nucleocapsid level after 5 days by agarose gel electrophoresis-based assay; format: functional, organism-based; settings: time 5.0 day
Outline: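 HepDES19 cells replicating HBV were treated for 5 days. They were lysed in 10mM Tris pH 7.4, 1% Tween 20 and 150mM NaCl with protease inhibitors. Lysates were digested with micrococcal nuclease plus 10mM CaCl2 (final), normalised for protein by Bradford, and run on native agarose gels. Gels were capillary-blotted to nitrocellulose and probed with anti-HBcAg and an AP-conjugated secondary with BCIP/NBT. Bands were quantified by densitometry.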

[10] = Hepatitis B virus, HepDES19, 72 h

Row | Structure (SMILES) | selectivity ratio [1] | EC90 (Hepatitis B virus [2]) | EC50 (Hepatitis B virus [3]) | CC50 [4] | EC50 (Hepatitis B virus [5]; [10]) | CC50 at 72 h [6] | selectivity ratio [7] | selectivity ratio [8] | Ratio CC50/EC50 [1] | EC50 (Hepatitis B virus [5]; hepdes19) | CC50 ([6]; hepdes19, 72 h, 72 h) | Activity (Hepatitis B virus [9])
1 | O=Cc1c(N2CC[N+]3(CC2)CC[N+]2(CCNCC2)CC3)nc(-c2ccccc2)nc1N1CC[N+]2(CC1)CC[N+]1(CCNCC1)CC2 | 41 | 26.5 µM | 2.13 µM | > 100 µM | 2.1 µM | 86 µM | > 47 | > 4 |  |  |  | 
2 | Cl.Cl.Clc1nc(N2CCC[N+]3(CC2)CC[N+]2(CCCNCC2)CC3)nc(N2CCC[N+]3(CC2)CC[N+]2(CCCNCC2)CC3)n1.[Br-].[Br-].[Br-].[Br-] (configuration not stated) |  |  |  |  |  |  |  |  | 0.67 | > 100 µM | 67 µM | 
3 | Nc1c(N2CC[N+]3(CCC[N+]4(CCNCC4)CC3)CC2)ncnc1N1CC[N+]2(CCC[N+]3(CCNCC3)CC2)CC1 | 4.5 | 78.1 µM | 22 µM | > 100 µM | 22 µM | 100 µM | > 5 | > 1 |  |  |  | 
4 | O=Cc1c(N2CC[N+]3(CCC[N+]4(CCNCC4)CC3)CC2)ncnc1N1CC[N+]2(CCC[N+]3(CCNCC3)CC2)CC1 | < 1 |  |  |  | > 100 µM | 100 µM |  |  |  |  |  | 
5 | O=Cc1c(N2CCC[N+]3(CC2)CC[N+]2(CCCNCC2)CC3)nc(-c2ccccc2)nc1N1CCC[N+]2(CC1)CC[N+]1(CCCNCC1)CC2 (configuration not stated) | 8.4 |  |  |  | 11 µM | 92 µM |  |  |  |  |  | 
6 | Cc1nc(N2CC[N+]3(CCC[N+]4(CCNCC4)CC3)CC2)c([N+](=O)[O-])c(N2CC[N+]3(CCC[N+]4(CCNCC4)CC3)CC2)n1 | 15 | 58.1 µM | 6.53 µM | > 100 µM | 6.5 µM | 100 µM | > 15 | > 2 |  |  |  | Active
7 | Cc1nc(N2CCC[N+]3(CC2)CC[N+]2(CCCNCC2)CC3)c([N+](=O)[O-])c(N2CCC[N+]3(CC2)CC[N+]2(CCCNCC2)CC3)n1 (configuration not stated) | 19 |  |  |  | 5.3 µM | 100 µM |  |  |  |  |  | 
8 | Clc1nc(N2CCC[N+]3(CC2)CC[N+]2(CCCNCC2)CC3)nc(N2CCC[N+]3(CC2)CC[N+]2(CCCNCC2)CC3)n1 (configuration not stated) |  |  |  |  |  |  |  |  |  |  |  | Active
9 | Nc1ccn([C@@H]2CS[C@H](CO)O2)c(=O)n1 [LAMIVUDINE] |  | 0.541 µM | 0.018 µM | > 2 µM |  |  | > 113 | > 4 |  |  |  | 
10 | O=[N+]([O-])c1c(N2CCC[N+]3(CC2)CC[N+]2(CCCNCC2)CC3)ncnc1N1CCC[N+]2(CC1)CC[N+]1(CCCNCC1)CC2 (configuration not stated) | 11 |  |  |  | 9 µM | 100 µM |  |  |  |  |  | 
11 | Cc1nc(N2CC[N+]3(CC2)CC[N+]2(CCNCC2)CC3)c(N)c(N2CC[N+]3(CC2)CC[N+]2(CCNCC2)CC3)n1 | 143 | 15.7 µM | 1.86 µM | > 100 µM | 0.7 µM | 100 µM | > 54 | > 6 |  |  |  | 
12 | Nc1c(N2CCC[N+]3(CC2)CC[N+]2(CCCNCC2)CC3)ncnc1N1CCC[N+]2(CC1)CC[N+]1(CCCNCC1)CC2 (configuration not stated) | 2.5 |  |  |  | 40 µM | 100 µM |  |  |  |  |  | 
13 | O=[N+]([O-])c1c(N2CC[N+]3(CCC[N+]4(CCNCC4)CC3)CC2)ncnc1N1CC[N+]2(CCC[N+]3(CCNCC3)CC2)CC1 | 11 |  |  |  | 9 µM | 100 µM |  |  |  |  |  | 
14 | O=Cc1c(O)nc(N2CC[N+]3(CCC[N+]4(CCNCC4)CC3)CC2)nc1N1CC[N+]2(CCC[N+]3(CCNCC3)CC2)CC1 | 100 |  |  |  | 1 µM | 100 µM |  |  |  |  |  | 
15 | O=Cc1c(N2CCC[N+]3(CC2)CC[N+]2(CCCNCC2)CC3)ncnc1N1CCC[N+]2(CC1)CC[N+]1(CCCNCC1)CC2 (configuration not stated) | < 1 |  |  |  | > 100 µM | 100 µM |  |  |  |  |  | 
16 | O=Cc1c(N2CC[N+]3(CCC[N+]4(CCNCC4)CC3)CC2)nc(-c2ccccc2)nc1N1CC[N+]2(CCC[N+]3(CCNCC3)CC2)CC1 | 1.8 |  |  |  | 48 µM | 88 µM |  |  |  |  |  | 
17 | Clc1nc(N2CCC[N+]3(CC2)CC[N+]2(CCCNCC2)CC3)nc(N2CCC[N+]3(CC2)CC[N+]2(CCCNCC2)CC3)n1.[Br-].[Br-].[Br-].[Br-] (configuration not stated) |  |  |  |  |  | 99 µM |  |  | 13 | 7.5 µM |  | 
